Our source for the Response and Binding constant values is ChEMBL document CHEMBL1130127, “Synthesis, photophysical properties, in vivo photosensitizing efficacy, and human serum albumin binding properties of some novel bacteriochlorins” (J Med Chem, 1997).

The subject of data set [1] is Mus musculus. Put plainly: The compound was tested in vivo for photosensitizing efficacy in DBA/2 Mice transplanted with SMT/F tumors and the activity is expressed as % response at (16-20 days) 3 hours post injection at 5 mg/kg concentration. Type of data set: functional. The gist of the method:
(§1)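 Female DBA/2 HA-DD mice, 5-7 weeks old. A 1 mm SMT-F tumor piece from a donor was trocar-implanted subcutaneously in the axilla. At about 5 mm tumor diameter, sensitizer in 1% Tween 80/water was given iv; dose was based on extinction coefficient. At 3 or 24 h after injection, restrained mice had the tumor lit with 135 J/cm2 laser light at the in vivo long-wavelength maximum. Tumor response was followed to day 30; six mice/group.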

Data set [2] relates to Mus musculus. Briefly: The compound was tested in vivo for photosensitizing efficacy in DBA/2 Mice transplanted with SMT/F tumors and the activity is expressed as % response at (6-10 days) 3 hours post injection at 5 mg/kg concentration. The class given is functional.
For data set [3], the system named is Mus musculus. Put plainly: The compound was tested in vivo for photosensitizing efficacy in DBA/2 Mice transplanted with SMT/F tumors and the activity is expressed as % response at (16-20 days) 24 hours post injection at 5 mg/kg concentration; No response. Type of data set: functional, organism-based. Also on record: dose 5 mg/kg. The gist of the method: as §1

In data set [4] the test system is Mus musculus. Put plainly: The compound was tested in vivo for photosensitizing efficacy in DBA/2 Mice transplanted with SMT/F tumors and the activity is expressed as % response at (6-10 days) 24 hours post injection at 5 mg/kg concentration; No response. Also on record: dose 5 mg/kg. The class given is functional, organism-based.
For data set [5], the system named is Mus musculus. Briefly: The compound was tested in vivo for photosensitizing efficacy in DBA/2 Mice transplanted with SMT/F tumors and the activity is expressed as % response at (11-15 days) 3 hours post injection at 5 mg/kg concentration. Type of data set: functional. The procedure, abridged:
as §1

Data set [6] concerns Mus musculus. Put plainly: The compound was tested in vivo for photosensitizing efficacy in DBA/2 Mice transplanted with SMT/F tumors and the activity is expressed as % response at (26-30 days) 24 hours post injection at 5 mg/kg concentration; No response. Type of data set: functional, organism-based. Details: dose 5 mg/kg.
Data set [7] relates to Mus musculus. Briefly: The compound was tested in vivo for photosensitizing efficacy in DBA/2 Mice transplanted with SMT/F tumors and the activity is expressed as % response at (26-30 days) 3 hours post injection at 2.5 mg/kg concentration; No response. The class given is functional, organism-based. Details: dose 2.5 mg/kg.
For data set [8], the system named is Mus musculus. Put plainly: The compound was tested in vivo for photosensitizing efficacy in DBA/2 Mice transplanted with SMT/F tumors and the activity is expressed as % response at (1-5 days) 3 hours post injection at 5.0 mg/kg concentration. The class given is functional. The procedure, abridged: as §1
Data set [9] relates to Mus musculus. Put plainly: The compound was tested in vivo for photosensitizing efficacy in DBA/2 Mice transplanted with SMT/F tumors and the activity is expressed as % response at (11-15 days) 3 hours post injection at 2.5 mg/kg concentration; No response. The class given is functional, organism-based. Also on record: dose 2.5 mg/kg. The procedure, abridged: as §1
Data set [10] concerns Mus musculus. Put plainly: The compound was tested in vivo for photosensitizing efficacy in DBA/2 Mice transplanted with SMT/F tumors and the activity is expressed as % response at (1-5 days) 3 hours post injection at 2.5 mg/kg concentration; No response. Details: dose 2.5 mg/kg. Type of data set: functional, organism-based. The procedure, abridged: as §1
Data set [11] concerns Mus musculus. Put plainly: The compound was tested in vivo for photosensitizing efficacy in DBA/2 Mice transplanted with SMT/F tumors and the activity is expressed as % response at (11-15 days) 24 hours post injection at 5 mg/kg concentration; No response. The class given is functional, organism-based. Details: dose 5 mg/kg. The gist of the method:
as §1

For data set [12], the system named is Mus musculus. Put plainly: The compound was tested in vivo for photosensitizing efficacy in DBA/2 Mice transplanted with SMT/F tumors and the activity is expressed as % response at (6-10 days) 3 hours post injection at 2.5 mg/kg concentration; No response. Type of data set: functional, organism-based. Details: dose 2.5 mg/kg.
Data set [13] deals with Mus musculus. Put plainly: The compound was tested in vivo for photosensitizing efficacy in DBA/2 Mice transplanted with SMT/F tumors and the activity is expressed as % response at (21-25 days) 24 hours post injection at 5 mg/kg concentration; No response. Details: dose 5 mg/kg. The class given is functional, organism-based. The gist of the method:
as §1

Data set [14] concerns Mus musculus. Briefly: The compound was tested in vivo for photosensitizing efficacy in DBA/2 Mice transplanted with SMT/F tumors and the activity is expressed as % response at (1-5 days) 24 hours post injection at 5 mg/kg concentration; No response. The class given is functional, organism-based. Also on record: dose 5 mg/kg. The gist of the method: as §1
For data set [15], the system named is Mus musculus. Briefly: The compound was tested in vivo for photosensitizing efficacy in DBA/2 Mice transplanted with SMT/F tumors and the activity is expressed as % response at (21-25 days) 3 hours post injection at 5 mg/kg concentration. Type of data set: functional.
The subject of data set [16] is Mus musculus. Put plainly: The compound was tested in vivo for photosensitizing efficacy in DBA/2 Mice transplanted with SMT/F tumors and the activity is expressed as % response at (26-30 days) 3 hours post injection at 5 mg/kg concentration. Type of data set: functional.
In data set [17] the test system is Mus musculus. Put plainly: The compound was tested in vivo for photosensitizing efficacy in DBA/2 Mice transplanted with SMT/F tumors and the activity is expressed as % response at (16-20 days) 3 hours post injection at 2.5 mg/kg concentration; No response. Details: dose 2.5 mg/kg. The class given is functional, organism-based. The procedure, abridged: as §1

Another data set addresses Albumin (Homo sapiens, UniProt P02768). Put plainly: Binding affinity against Human serum albumin(Site I). The procedure, abridged: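 Fluorometric titration: HSA and sensitizer fixed at 1 × 10^-6 mol/L. Site probe varied 4 × 10^-7 to 2 × 10^-6 mol/L: DNSA for site I, read at 472 nm; DP for site II, read at 476 nm; excitation 340 nm. Incubated 4 °C, pH 7.0, 4 h, dark. Bound probe taken from standard curves of free probe (water) and HSA-bound probe (2.5 × 10^-5 mol/L HSA).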

Data set [18] has as its system Mus musculus. Briefly: The compound was tested in vivo for photosensitizing efficacy in DBA/2 Mice transplanted with SMT/F tumors and the activity is expressed as % response at (21-25 days) 3 hours post injection at 2.5 mg/kg concentration; No response. Details: dose 2.5 mg/kg. The class given is functional, organism-based. The procedure, abridged: as §1
Data set [19] has as its system Mus musculus. Briefly: The compound was tested in vivo for photosensitizing efficacy in DBA/2 Mice at (1-5 days) 3 hours post injection at 5.0 mg/kg concentration; No response. Details: dose 5 mg/kg. Type of data set: functional, organism-based. The procedure, abridged:
as §1

The subject of data set [20] is Mus musculus. Put plainly: The compound was tested in vivo for photosensitizing efficacy in DBA/2 Mice transplanted with SMT/F tumors and the activity is expressed as % response (21-25 days) 3 hours post injection at 5.0 mg/kg concentration; No response. The class given is functional, organism-based. Details: dose 5 mg/kg. The gist of the method:
as §1

Data set [21] deals with Mus musculus. Put plainly: The compound was tested in vivo for photosensitizing efficacy in DBA/2 Mice transplanted with SMT/F tumors and the activity is expressed as % response (16-20 days) 3 hours post injection at 5.0 mg/kg concentration; No response. The class given is functional, organism-based. Details: dose 5 mg/kg. The procedure, abridged:
as §1

The test system of data set [22] is Mus musculus. Put plainly: The compound was tested in vivo for photosensitizing efficacy in DBA/2 Mice transplanted with SMT/F tumors and the activity is expressed as % response (6-10 days) 3 hours post injection at 5.0 mg/kg concentration; No response. Type of data set: functional, organism-based. Details: dose 5 mg/kg. The gist of the method:
as §1

Data set [23] concerns Mus musculus. Put plainly: The compound was tested in vivo for photosensitizing efficacy in DBA/2 Mice transplanted with SMT/F tumors and the activity is expressed as % response (11-15 days) 3 hours post injection at 5.0 mg/kg concentration; No response. The class given is functional, organism-based. Also on record: dose 5 mg/kg. The procedure, abridged: as §1
The test system of data set [24] is Mus musculus. Briefly: The compound was tested in vivo for photosensitizing efficacy in DBA/2 Mice transplanted with SMT/F tumors and the activity is expressed as % response (26-30 days) 3 hours post injection at 5.0 mg/kg concentration; No response. Also on record: dose 5 mg/kg. Type of data set: functional, organism-based. The procedure, abridged:
as §1

Calls of active or inactive are those of the source. No cut-off for these calls is given here.

Albumin, sequence (P02768 whole entry): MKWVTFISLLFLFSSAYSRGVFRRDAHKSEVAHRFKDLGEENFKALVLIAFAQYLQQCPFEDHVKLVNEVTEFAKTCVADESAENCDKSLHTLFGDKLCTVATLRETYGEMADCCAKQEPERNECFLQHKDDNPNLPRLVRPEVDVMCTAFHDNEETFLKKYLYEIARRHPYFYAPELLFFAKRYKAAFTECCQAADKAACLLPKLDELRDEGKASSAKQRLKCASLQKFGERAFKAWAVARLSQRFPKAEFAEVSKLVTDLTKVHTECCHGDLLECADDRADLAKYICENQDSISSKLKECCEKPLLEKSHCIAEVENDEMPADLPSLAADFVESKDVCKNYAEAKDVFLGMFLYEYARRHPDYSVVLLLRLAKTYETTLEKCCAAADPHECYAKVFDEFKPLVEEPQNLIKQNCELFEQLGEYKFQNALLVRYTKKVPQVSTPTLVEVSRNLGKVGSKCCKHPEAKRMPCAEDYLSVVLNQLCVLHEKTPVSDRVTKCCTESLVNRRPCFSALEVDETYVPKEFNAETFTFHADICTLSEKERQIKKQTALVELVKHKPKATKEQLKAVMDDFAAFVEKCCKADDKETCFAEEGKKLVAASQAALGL

Turning to `CCc1c(C)c2[nH]c1cc1[nH]c(cc3nc4c(c5nc(c2C=O)[C@@H](C)[C@@H]5CCC(=O)NC(CC(=O)OC(C)(C)C)C(=O)OC(C)(C)C)CCC4=C3C)C(O)(CC)C1(C)O` (stereo partly specified), the Response with Mus musculus [1] turned out to be 80%; in the data set with Mus musculus [2], 100%; in the data set on Mus musculus [5], 100%; with Mus musculus [8] it was 100%; in the data set with Mus musculus [15] it was 50%; in the data set with Mus musculus [16], 50%. For the same molecule, the Response entry with Mus musculus [3], in the data set with Mus musculus [4], in the data set on Mus musculus [6], with Mus musculus [7], in the data set with Mus musculus [9] and in the data set on Mus musculus [10] was “inactive” in each case. Further, the Response entry in the data set on Mus musculus [11], with Mus musculus [12], in the data set with Mus musculus [13], with Mus musculus [14], in the data set with Mus musculus [17] and in the data set with Mus musculus [18] was “inactive” throughout. For the same molecule, at Albumin, the Binding constant is 500000 l M-1.
Take `CCc1c(C)c2[nH]c1cc1[nH]c(cc3nc4c(c5nc(c2C=O)[C@@H](C)[C@@H]5CCC(=O)OC)CCC4=C3C)C(O)(CC)C1(C)O` (stereo partly specified): the Response entry with Mus musculus [19], in the data set with Mus musculus [20], in the data set on Mus musculus [21], in the data set with Mus musculus [22], with Mus musculus [23] and with Mus musculus [24] was “inactive” in each case. The Binding constant on Albumin is 500000 l M-1.
